What was measured:
Type in all cases: functional, cell-based
Jurkat = assay: Antiproliferative activity against human Jurkat cells after 72 hrs by MTT assay
How it was run: (§1)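 Exponentially growing cells were counted by trypan blue exclusion and seeded at 10^4 cells/well in 96-well plates to keep growth logarithmic. Cells were exposed to compound for 72 h, then read by tetrazolium (MTT) colorimetry. IC50 is the concentration giving 50% growth inhibition versus untreated control. Values are means (SD) of three independent experiments, each in quadruplicate.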

MRC5 = assay: Antiproliferative activity against human MRC5 cells after 72 hrs by MTT assay; conditions: MRC5, 72 h
How it was run: (§2)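 Seeded at 5 × 10^3 cells/well in 96-well plates after harvesting in exponential growth and trypan blue counting. MRC-5 are normal foetal lung fibroblasts. Exposure was 72 h, with MTT colorimetric read-out. Results are means (SD) of three independent experiments done in quadruplicate.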

Raji = assay: Antiproliferative activity against human Raji cells after 72 hrs by MTT assay
How it was run: as §1, with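 “colorimetry.” for “colorimetry. IC50 is the concentration giving 50% growth inhibition versus untreated control.”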

HeLa = assay: Antiproliferative activity against human HeLa cells after 72 hrs by MTT assay; how it was run: as §2
K562 = assay: Antiproliferative activity against human K562 cells after 72 hrs by MTT assay; conditions: K562, 72 h
How it was run: as §1, with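 “colorimetry.” for “colorimetry. IC50 is the concentration giving 50% growth inhibition versus untreated control.”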

HL-60 = assay: Antiproliferative activity against human HL60 cells after 72 hrs by MTT assay; conditions: HL-60, 72 h; how it was run: as §1

IC50 (Jurkat) [µM]	IC50 (Raji) [µM]	IC50 (HeLa) [µM]	IC50 (K562) [µM]	IC50 (HL-60) [µM]	Structure (SMILES)	IC50 (MRC5) [µM]
2.23	2.21	2.34	0.54	0.09	O=C1CC[C@@H]([C@@H](O)[C@H](O)[C@H](O)c2ccccc2)O1	> 100
0.36	1.01	5.69	0.23	0.12	O=C1C[C@H]2O[C@H]([C@H](OC(=O)c3ccccc3)c3ccccc3)[C@H](O)[C@H]2O1	> 100
32.5	18.4	8.32	0.41	> 100	O=C1C[C@H]2O[C@H]([C@H](O)c3ccccc3)[C@H](O)[C@H]2O1	> 100
2.52	1.03	4.42	0.51	43.8	O=C1CC2O[C@H](Cc3ccccc3)C(O)C2O1 (single isomer, unassigned)	> 100
			3.56	> 100	O=C(/C=C/c1ccccc1)O[C@H](c1ccccc1)[C@H]1O[C@@H]2CC(=O)O[C@@H]2[C@H]1O [(+)-CRASSALACTONE C]	> 100
